Reference: ChEMBL document CHEMBL5120856, “New salicylic acid derivatives, double inhibitors of glycolate oxidase and lactate dehydrogenase, as effective agents decreasing oxalate production” (Eur J Med Chem, 2022)

Tests used:
[1] = biological target: T1, 2-Hydroxyacid oxidase 1 (Homo sapiens) (UniProt Q9UJM8); assay: (§1) Inhibition of N-terminal His-tagged human recombinant glycolate oxidase expressed in Escherichia coli BL21 (DE3) cells using glycolate as substrate at 20 uM preincubated for 5 mins followed by substrate addition and measured after 1 min in the presence of DCHBS by horseradish peroxidase coupled colorimetric method relative to control; settings: time 6.0 min
T1 sequence (whole entry): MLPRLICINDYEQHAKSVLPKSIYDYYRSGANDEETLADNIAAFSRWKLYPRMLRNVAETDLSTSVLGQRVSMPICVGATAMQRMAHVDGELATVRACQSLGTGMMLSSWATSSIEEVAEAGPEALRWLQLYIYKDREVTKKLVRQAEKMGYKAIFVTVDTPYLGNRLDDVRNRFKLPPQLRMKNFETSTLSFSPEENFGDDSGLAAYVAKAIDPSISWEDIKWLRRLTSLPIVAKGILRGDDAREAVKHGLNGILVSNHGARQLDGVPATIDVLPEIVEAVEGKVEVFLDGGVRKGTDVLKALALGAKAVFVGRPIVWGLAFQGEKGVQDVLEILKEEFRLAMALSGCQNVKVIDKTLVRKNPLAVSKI

[2] = biological target: T2, 2-Hydroxyacid oxidase 1 (Mus musculus) (UniProt Q9WU19); assay: as §1, with “mouse” for “human”; settings: time 6.0 min
T2 sequence (whole entry): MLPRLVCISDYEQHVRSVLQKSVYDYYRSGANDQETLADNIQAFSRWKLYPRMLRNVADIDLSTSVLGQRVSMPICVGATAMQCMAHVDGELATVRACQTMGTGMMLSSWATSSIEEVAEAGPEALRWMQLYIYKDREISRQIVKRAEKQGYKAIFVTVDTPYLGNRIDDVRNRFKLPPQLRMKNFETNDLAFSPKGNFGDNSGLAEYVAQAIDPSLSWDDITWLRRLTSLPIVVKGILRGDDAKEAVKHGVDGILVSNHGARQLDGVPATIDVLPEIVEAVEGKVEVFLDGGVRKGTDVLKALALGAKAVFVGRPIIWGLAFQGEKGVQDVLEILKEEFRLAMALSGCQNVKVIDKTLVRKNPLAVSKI

[3] = biological target: T3, L-lactate dehydrogenase A chain (Homo sapiens, UniProt P00338); assay: Inhibition of human recombinant LDHA using pyruvate as substrate preincubated for 10 mins followed by substrate addition and measured every 60 sec for 10 mins in the presence of NADH by fluorescence assay
[4] = biological target: L-lactate dehydrogenase B chain (Homo sapiens, UniProt P07195); assay: Inhibition of human recombinant LDHB using pyruvate as substrate preincubated for 10 mins followed by substrate addition and measured every 60 sec for 10 mins in the presence of NADH by fluorescence assay
Hepatocyte [5] = assay: Inhibition of GO/LDHA in hyperoxaluric-primary hepatocyte isolated from Agxt1 knockdown PH1 C57BL/6 mouse assessed as relative oxalate output at 10 uM measured at 24 hrs in the presence of glycolate relative to control; assay type: cell-based
Method in brief: (§2)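 Agxt1-/- mouse primary hepatocytes cultured with 5 mM glycolate, inhibitor at 10 μM; extracellular oxalate measured by colorimetric kit 24 and 48 h after inhibitor addition; relative oxalate = oxalate with inhibitor over oxalate without inhibitor; negative values mean below detection limit; mean of three/four replicates ± SD.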

Hepatocyte [6] = assay: Inhibition of GO/LDHA in hyperoxaluric-primary hepatocyte isolated from Agxt1 knockdown PH1 C57BL/6 mouse assessed as relative oxalate output at 10 uM measured at 48 hrs in the presence of glycolate relative to control; assay type: cell-based; method in brief: as §2
Hepatocyte [7] = assay: Cytotoxicity against hyperoxaluric-primary hepatocyte isolated from Hoga1-knockdown PH3 C57BL/6 mouse assessed as cell death at 10 uM by MTS assay; assay type: toxicity, cell-based; settings: hepatocytes, Hoga1-knockdown PH3, 10 µM
Method in brief: (§3)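 Primary hepatocytes from Agxt1-/- (PH1, 5 mM glycolate), Grhpr-/- (PH2, 10 mM glycolate) or Hoga1-/- (PH3, 10 mM hydroxyproline) mice, incubated with inhibitor at 10 μM; viability followed through the oxalate assay by MTS tetrazolium method.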

Hepatocyte [8] = assay: Cytotoxicity against hyperoxaluric-primary hepatocyte isolated from Grhpr-knockdown PH2 C57BL/6 mouse assessed as cell death at 10 uM by MTS assay; assay type: toxicity, cell-based; settings: hepatocytes, Grhpr-knockdown PH2 (primary hyperoxaluria type 2); method in brief: as §3
Hepatocyte [9] = assay: Cytotoxicity against hyperoxaluric-primary hepatocyte isolated from Agxt1-knockdown PH1 C57BL/6 mouse assessed as cell death at 10 uM by MTS assay; assay type: toxicity, cell-based; settings: hepatocytes, Agxt1-knockdown PH1, 10 µM; method in brief: as §3
Hepatocyte [10] = assay: Inhibition of GO/LDHA in hyperoxaluric-primary hepatocyte isolated from Grhpr-knockdown PH2 C57BL/6 mouse assessed as relative oxalate output at 10 uM measured at 24 hrs in the presence of glycolate relative to control; assay type: cell-based
Method in brief: (§4)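 Grhpr-/- mouse primary hepatocytes cultured with 10 mM glycolate, inhibitor at 10 μM; extracellular oxalate determined colorimetrically at 24 and 48 h post-treatment, expressed relative to untreated medium (RO); negative RO means below detection limit; three/four replicates, mean ± SD.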

Hepatocyte [11] = assay: Inhibition of GO/LDHA in hyperoxaluric-primary hepatocyte isolated from Grhpr-knockdown PH2 C57BL/6 mouse assessed as relative oxalate output at 10 uM measured at 48 hrs in the presence of glycolate relative to control; assay type: cell-based; method in brief: as §4
Hepatocyte [12] = assay: Inhibition of GO/LDHA in hyperoxaluric-primary hepatocyte isolated from Hoga1-knockdown PH3 C57BL/6 mouse assessed as relative oxalate output at 10 uM measured at 24 hrs in the presence of hydroxyproline relative to control; assay type: cell-based
Method in brief: (§5)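 Hoga1-/- mouse primary hepatocytes challenged with 10 mM hydroxyproline, inhibitor 10 μM; extracellular oxalate measured by colorimetric kit 24 and 48 h after dosing, given as ratio to oxalate without inhibitor; negative values are below detection limit; mean of three/four replicates ± SD.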

Hepatocyte [13] = assay: Inhibition of GO/LDHA in hyperoxaluric-primary hepatocyte isolated from Hoga1-knockdown PH3 C57BL/6 mouse assessed as relative oxalate output at 10 uM measured at 48 hrs in the presence of hydroxyproline relative to control; assay type: cell-based; method in brief: as §5
2-Hydroxyacid oxidase 1 [14] = biological target: T4, 2-Hydroxyacid oxidase 1 (Homo sapiens, UniProt Q9UJM8); assay: Inhibition of N-terminal His-tagged human recombinant glycolate oxidase expressed in Escherichia coli BL21 (DE3) cells using glycolate as substrate preincubated for 10 mins followed by substrate addition and measured after 10 mins by Amplex red and horseradish peroxidase based fluorescence assay
T4 sequence (Q9UJM8 whole entry): T1 sequence (whole entry)

2-Hydroxyacid oxidase 1 [15] = biological target: T5, 2-Hydroxyacid oxidase 1 (Mus musculus, UniProt Q9WU19); assay: Inhibition of N-terminal His-tagged mouse recombinant glycolate oxidase expressed in Escherichia coli BL21 (DE3) cells using glycolate as substrate preincubated for 10 mins followed by substrate addition and measured after 10 mins by Amplex red and horseradish peroxidase based fluorescence assay
T5 sequence (Q9WU19 whole entry): T2 sequence (whole entry)

HEK293 = assay: Cytotoxicity against HEK293 cells assessed as reduction in cell viability upto 50 uM measured after 48 hrs by MTT assay; assay type: toxicity, cell-based; settings: human, hek293, 48 h
Hepatocyte [16] = assay: Inhibition of GO/LDHA in hyperoxaluric-primary hepatocyte isolated from Agxt1 knockdown PH1 C57BL/6 mouse assessed as reduction in extracellular oxalate concentration at 10 uM measured at 48 hrs in the presence of glycolate relative to control; assay type: cell-based; parameters: scale not given: the % may be the effect or the level left; method in brief: as §2
[17] = Inhibition of GO/LDHA in hyperoxaluric-primary hepatocyte isolated from Agxt1 knockdown PH1 C57BL/6 mouse measured at 24 hrs in the presence of 5 mM glycolate; assay type: cell-based
Method in brief: (§6)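 Agxt1-/- hepatocytes with 5 mM glycolate; eight inhibitor concentrations per replicate; extracellular oxalate measured colorimetrically at 24 or 48 h; EC50 as mean of three/four replicates ± SD.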

[18] = Inhibition of GO/LDHA in hyperoxaluric-primary hepatocyte isolated from Agxt1 knockdown PH1 C57BL/6 mouse measured at 48 hrs in the presence of 5 mM glycolate; assay type: cell-based; method in brief: as §6
[19] = biological target: T3, L-lactate dehydrogenase A chain; assay: Inhibition of human recombinant LDHA using pyruvate as substrate at 10 uM preincubated for 10 mins followed by substrate addition and measured every 60 sec for 10 mins in the presence of NADH by fluorescence assay relative to control; settings: time 20.0 min
Method in brief: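 Recombinant human LDHA or LDHB (0.015 U/mL) with NADH 150 μM and inhibitor 10 μM in 50 mM phosphate pH 7, 10 min rt baseline read; pyruvate 1 mM added, NADH fluorescence (ex 340/em 460 nm) read every 60 s for 10 min; baseline-corrected slope versus 100% activity control; four replicates.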

Chain of L-lactate dehydrogenase B chain (P07195 whole entry): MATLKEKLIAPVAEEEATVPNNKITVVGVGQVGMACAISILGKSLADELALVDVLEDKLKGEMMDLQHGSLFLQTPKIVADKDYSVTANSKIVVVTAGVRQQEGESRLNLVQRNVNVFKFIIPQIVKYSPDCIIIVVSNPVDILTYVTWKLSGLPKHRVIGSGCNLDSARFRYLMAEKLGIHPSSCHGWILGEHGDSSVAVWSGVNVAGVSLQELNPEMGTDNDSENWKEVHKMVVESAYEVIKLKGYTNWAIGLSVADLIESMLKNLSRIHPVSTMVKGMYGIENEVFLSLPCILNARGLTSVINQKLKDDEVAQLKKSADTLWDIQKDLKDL

Row | Compound | inhibition [1] [%] | inhibition [2] [%] | IC50 [3] [nM] | IC50 [4] [µM] | fold change (FC) (Hepatocyte [5]) | fold change (FC) (Hepatocyte [6]) | Activity (Hepatocyte [7]) | Activity (Hepatocyte [8]) | Activity (Hepatocyte [9]) | fold change (FC) (Hepatocyte [10]) | fold change (FC) (Hepatocyte [11]) | fold change (FC) (Hepatocyte [12]) | fold change (FC) (Hepatocyte [13]) | IC50 (2-Hydroxyacid oxidase 1 [14]) [µM] | IC50 (2-Hydroxyacid oxidase 1 [15]) [µM] | Activity (HEK293) | Activity (Hepatocyte [16]) [%] | EC50 [17] [nM] | EC50 [18] [nM] | inhibition [19] [%]
1 | N.O=C(O)c1cc(-c2ccc(CNCc3ccccc3)o2)ccc1O | < 50 | < 50 | 2500 | 3.3 | 0.18 | 0.63 | Non-Toxic | Non-Toxic | Non-Toxic | – | – | – | – | – | – | – | – | – | – | –
2 | CC(C)(C)C(O)/C=C/c1ccc2c(c1)OCO2 (stereo unspecified) [STIRIPENTOL] | – | – | – | – | – | – | Non-Toxic | Non-Toxic | Non-Toxic | 0.27 | 0.33 | 0.7 | 0.49 | – | – | – | – | – | – | –
3 | C#CCN(Cc1ccc(-c2ccc(O)c(C(=O)O)c2)o1)Cc1ccc(-c2ccc(O)c(C(=O)O)c2)o1.N.N | – | – | 1600 | 2.3 | 0.44 | – | Non-Toxic | Non-Toxic | Non-Toxic | 0.2 | 0.25 | 0.21 | 0.52 | 2 | 0.8 | Non-Toxic | – | – | – | –
4 | CCN(CC)CC.O=C(O)c1cc(-c2ccc(CN(Cc3ccccc3)Cc3ccco3)o2)ccc1O | – | – | 2300 | 4.3 | -0.09 | 0.42 | Non-Toxic | Non-Toxic | Non-Toxic | 0.31 | 0.34 | 0.22 | 0.3 | 16.8 | 8 | – | 60 | 500 | 600 | –
5 | COc1ccc(CNCc2ccc(-c3ccc(O)c(C(=O)O)c3)o2)cc1 | < 50 | < 50 | – | – | – | – | – | – | – | – | – | – | – | – | – | – | – | – | – | 18
6 | O=C(O)c1cc(-c2ccc(CNCc3ccc(O)cc3)o2)ccc1O | < 50 | < 50 | – | – | – | – | – | – | – | – | – | – | – | – | – | – | – | – | – | 18
